Compound activity: PubChem BioAssay, The Scripps Research Institute Molecular Screening Center
CHO parental Ca – signal in parental CHO cells, OX1R antagonist counter-screen. parental CHO-K1, ATP-induced calcium, Fluo-8 fluorescence. inhibition, % at 5.6 µM. 330,000 tested, 0.63% active. AID 463079;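 active means inhibition above that plate's mean sample inhibition plus 3 SD, cut at about 26% in these data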;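 further: 0% = ATP-challenged DMSO wells and 100% = DMSO wells without ATP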
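Test system: parental CHO cells; detection: calcium-sensitive Fluo-8 fluorescence; evaluation: percent inhibition of calcium signal; also added: ATP as calcium-mobilizing challenge; repeats: one well per compound; control set: ATP-challenged DMSO wells low, unchallenged DMSO wells high; compound: single nominal dose of 5.6 µM per compound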
OX1R antag-1 – blocks the human orexin 1 receptor; O43613; 330,000 tested, 1.8% active; AID 485270; OX1R-expressing cells, FRET antagonist read-out; inhibition, % at 6.6 µM; in the data active means inhibition mostly above about 38%, no sharp cut-off; inactive means mostly below about 40%;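 further: 0% = agonist challenge alone and 100% = reference antagonist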
Target sequence (O43613 whole entry, looked up): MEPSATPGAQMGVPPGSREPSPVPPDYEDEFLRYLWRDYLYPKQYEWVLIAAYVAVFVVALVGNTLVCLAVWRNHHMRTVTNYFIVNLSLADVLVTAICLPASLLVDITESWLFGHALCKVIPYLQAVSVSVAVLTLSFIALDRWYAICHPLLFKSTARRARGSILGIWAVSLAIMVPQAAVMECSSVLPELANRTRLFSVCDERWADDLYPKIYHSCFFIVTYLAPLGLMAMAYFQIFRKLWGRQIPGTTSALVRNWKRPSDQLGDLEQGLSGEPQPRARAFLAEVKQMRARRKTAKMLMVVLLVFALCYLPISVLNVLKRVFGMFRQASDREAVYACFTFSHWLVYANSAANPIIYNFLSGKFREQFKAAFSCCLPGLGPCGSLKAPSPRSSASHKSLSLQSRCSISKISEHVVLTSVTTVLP
TAAR1 ag – human TAAR1 agonism. Q96RJ0. CHO RD-HGA16 TAAR1, Fluo-8 calcium fluorescence; vehicle wells 0%, saturating PEA agonist 100%. activation, % at 3 µM. 360,000 tested, 0.99% active;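 active means activation above the mean activation of all test compounds in the run plus 3 SD, cut at about 38% in these data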
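System: CHO-derived RD-HGA16 cells with stable Gα16 and human TAAR1. Times: 17-24 h plating, Fluo-8 75 min 37 °C, 30 min RT. Measured by: calcium-sensitive Fluo-8 signal, excitation 470-495, emission 515-575 nm. Read-out basis: % activation relative to PEA EC100 response. Control set: DMSO and PEA EC100. Repeats: no replicates (n 1).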
GalR3 antagonist – human GalR3 antagonism. 360,000 tested, 0.44% active. inhibition, % at 3 µM. AID 651719. O60755. HEK293 GalR3-CNG cAMP membrane potential fluorescence; galR3 body fused to GalR1 C-terminus;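 active means inhibition above the screen-wide average plus 3 SD, cut at about 13% in these data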;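 further: forskolin and galanin both at EC90 stimulate the cells; cAMP rise reported by CNG channel membrane potential dye signal; 0% = forskolin plus galanin with DMSO and 100% = forskolin alone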
Target sequence (O60755 1-299 limits assumed): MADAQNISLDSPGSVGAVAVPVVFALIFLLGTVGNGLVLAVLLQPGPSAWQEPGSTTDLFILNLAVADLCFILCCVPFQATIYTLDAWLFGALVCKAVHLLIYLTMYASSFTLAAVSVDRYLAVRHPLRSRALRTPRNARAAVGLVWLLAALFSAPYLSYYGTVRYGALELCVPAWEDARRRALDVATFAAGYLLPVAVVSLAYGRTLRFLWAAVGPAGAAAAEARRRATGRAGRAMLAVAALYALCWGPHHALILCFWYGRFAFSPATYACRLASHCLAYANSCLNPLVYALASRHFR
TAAR1 antag – antagonists of human TAAR1 | CHO RD-HGA16 TAAR1, Fluo-8 calcium fluorescence, antagonist | Q96RJ0 | 360,000 tested, 1.5% active | inhibition, % at 3 µM;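 active means inhibition above a per-plate cutoff, the mean inhibition of test compounds on that plate plus 3 SD, cut at about 49% in these data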;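 further: 0% = DMSO plus EC80 beta-PEA response and 100% = DMSO alone without agonist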
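Test system: RD-HGA16 CHO cells with stable hTAAR1 and Gα16 / Probe or stimulus: EC80 β-phenethylamine stimulus / Times: seeding 17-24 h prior, 75-min 37 °C, 30-min RT dye loading / Detection: Fluo-8 calcium-sensitive fluorescence / Read-out basis: % inhibition scaled between DMSO and EC80 PEA controls / Repeats: singlicate, one well per test compound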
OX1R antag-2 – human HCRTR1 antagonism; AID 434989; inhibition, % at 5 µM; 330,000 tested, 0.43% active; CHO/OX1R cells, Fluo-8 calcium fluorescence, orexin A;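 active means inhibition above its plate's threshold, mean inhibition of all tested compounds on the plate plus 3 SD, cut at about 37% in these data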;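 further: 0% = orexin A challenge wells and 100% = SB-334867-A antagonist wells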
* hit, by the source's call; · = no result given. Compounds with a hit are over-represented: about 4.3% of the library has one in this group of screens.

SMILES	CHO parental Ca	OX1R antag-1	TAAR1 ag	GalR3 antagonist	TAAR1 antag	OX1R antag-2
O=C(NC(=S)NNC(=O)c1cccs1)c1ccccc1	3.0	3.9	37.4	0.0	27.6	-3.5
COc1ccc(NC(=O)c2c(OC)cccc2OC)c(OC)c1	-22.4	45.5*	4.0	-1.3	-9.2	-33.5
CC(=O)NCCNc1nc2cc(-c3ccccc3CO)sc2c(=O)n1C	·	·	0.0	-0.7	-9.8	·
CCC(CC)C(=O)Nc1ccc(Sc2ccc([N+](=O)[O-])cc2)cc1	24.7	41.1*	24.3	-6.7	43.9	59.6*
O=c1nc(/C=C/c2ccc(-c3ccc(F)cc3)o2)cc(C(F)(F)F)[nH]1	12.5	13.4	·	·	·	53.1*
CN(CC(=O)NC(=O)NCc1ccccc1)CC(=O)Nc1ccc(Cl)c(C(F)(F)F)c1	-1.5	20.9	12.5	-3.2	3.0	-10.4
COc1cccc2c(=O)n(CC(=O)Nc3ccc(F)cc3)ccc12	9.7	18.6	1.0	1.5	-22.6	-21.8
CCN(CC)C(=O)c1cccc(-c2csc(C(O)c3ccc(F)cc3)n2)c1 (stereo not drawn)	·	·	5.4	-4.4	2.9	·
CCN1c2ccccc2S(=O)(=O)c2ccccc21	-9.8	5.9	1.6	-7.7	9.8	-35.4
Nc1[nH]c(C(=O)c2ccccc2)c(-c2ccccc2Cl)c1C(=O)NCCc1c[nH]c2ccccc12	·	·	8.8	-8.4	-6.6	·
CC(=O)c1nn(-c2ccccc2)cc1C(=O)c1ccc(Br)cc1	40.2*	11.3	5.1	-3.9	11.8	9.5
COc1ccc(CC(NC(C)=O)C(=O)NC2CCN(c3c(Cc4ccccc4)c(C)nc4ncnn34)CC2)c(OC)c1 (stereo not drawn)	-22.3	6.5	1.6	-2.2	7.0	-2.8
C=CCc1ccc(OCC(O)CO)c(OC)c1 (stereo not drawn)	-2.3	-9.9	-0.3	0.5	10.3	-5.2
O=C(CCN1C(=O)c2ccc([N+](=O)[O-])cc2C1=O)Nc1cccc(O)c1	2.7	45.6*	0.7	-3.8	-4.2	9.7
O=C(Nc1cccc(S(=O)(=O)NC2=NCCC2)c1)c1cc(-c2ccccn2)nc2ccccc12	-15.3	5.4	12.2	-2.8	51.5*	-32.6
CC(C)(C)OC(=O)[C@H](Cc1ccccc1)NC(=O)c1nc[nH]c1C(=O)NCC(=O)OCc1ccccc1	-25.0	36.8	2.7	-3.5	35.2	-19.9
CCCCCc1cc(O)c2c(C)cc(=O)oc2c1	22.7	43.1*	22.6	-6.2	-14.0	1.9
O=C(Nc1ccc2ccccc2c1)c1ccccc1O	8.6	54.8*	1.8	-8.3	23.3	8.6
O=C(CCS(=O)(=O)c1cccc2nsnc12)N1CC(=O)N(CCc2ccccc2)C(=O)C1	-23.9	52.7*	4.4	-5.9	7.8	-3.9
CO/N=C(\CS(=O)(=O)Cc1ccc(OC)cc1)c1ccc(Cl)cc1	-6.0	26.8	42.7*	-9.1	23.7	-29.6
Cc1cc(OCC(=O)OCC(=O)NC2CCCCC2C)ccc1Cl (stereo not drawn)	-6.5	4.4	12.1	-7.3	31.1	0.7
COc1cccc(-c2c(C(=O)N/N=C/c3ccncc3)nnn2-c2nonc2N)c1	-15.1	16.6	15.8	1.0	2.9	-19.6
CC(C)(C)C(=O)N1CCN(c2ccc([N+](=O)[O-])cc2Cl)CC1	-0.3	16.6	9.5	-3.7	30.5	-9.8
COc1ccc(OCC(=O)N/N=C/c2cccn2-c2cccc(C(=O)O)c2)cc1	·	·	-1.1	-5.3	-20.0	·
O=[N+]([O-])c1ccc(Sc2n[nH]c(-c3ccccc3)n2)nc1	-6.3	74.0*	7.0	3.4	-2.9	-11.7
SMILES	CHO parental Ca	OX1R antag-1	TAAR1 ag	GalR3 antagonist	TAAR1 antag	OX1R antag-2
COc1ccc(S(N)(=O)=O)cc1C(=O)NNC(=O)c1cccc(S(=O)(=O)N2CCOCC2)c1	·	·	1.0	-3.3	20.0	·
COc1ccc2sc(-c3ccc(N(C)C)cc3)c(-c3cnc(OC)nc3)c2c1	-22.5	4.8	2.0	-0.2	24.6	-27.9
CCCn1c(Nc2nc3ccccc3n2C)nc2ccccc21	-13.8	8.0	29.7	-5.9	-22.7	-37.9
Cc1c(C(=O)Nc2ccc(F)cc2)nnn1-c1cccc(C(F)(F)F)c1	48.8*	36.1	6.9	1.1	-8.4	4.0
O=C(/C=C/c1ccccc1)Nc1cccc(C(=O)NCCCCc2ccccc2)c1	·	·	12.4	-2.4	67.0*	·
Cn1cc(SCC(=O)NCc2ccc3c(c2)OCO3)c2ccccc21	-5.3	41.3*	-2.0	·	-26.9	-3.4
COc1ccc(Cl)cc1NC(=O)c1cc(-c2cc(C)ccc2O)n[nH]1	-2.5	73.2	0.4	3.5	10.1	9.8
Cc1cc(OCc2cc(C(=O)N3CCC(Oc4cccnc4)CC3)no2)cc(C)c1Cl	55.7*	23.4	11.0	-4.9	52.5*	30.2
Cc1ccccc1C(=O)N1CCN(c2ccc(NC(=S)NC(=O)c3ccco3)cc2)CC1	7.3	2.5	11.4	-3.0	61.6*	3.4
COc1cccc(C(=O)Nc2ccc3nc(N4CCN(c5ncccn5)CC4)cc(C)c3c2)c1OC	-2.7	58.6*	·	·	·	0.6
CN(Cc1cccs1)C(=O)CNC(=O)c1ccco1	0.4	7.9	2.0	2.7	-13.6	-14.9
N#CC(C#N)=NNc1ccc([N+](=O)[O-])cc1	-1.2	72.0*	4.0	-4.2	-21.3	2.2
O=C(Nc1nc2ccccc2s1)c1ccc2sc([C@H]3C[C@H](O)[C@@H](CO)O3)nc2c1	·	·	10.3	-6.8	50.5*	·
O=C(NCC(c1ccco1)N1CCCCC1)c1ccc([N+](=O)[O-])s1 (stereo not drawn)	-22.5	56.4*	1.8	-7.0	-7.5	-36.4
O=C(Cc1ccc(Br)cc1)NNC(=O)Nc1ccc(Cl)cc1	-3.1	23.3	2.2	-7.7	3.5	-9.9
c1coc(-c2nc3ccccc3s2)c1	·	·	-1.7	-4.6	-11.5	·
N#Cc1c(-c2ccccc2)cc(-c2ccccc2)nc1SCCC(=O)O	7.8	73.6*	1.2	-11.0	11.9	-16.4
COc1ccc(NC(=O)c2cc(-c3cc(C)cc(C)c3O)n[nH]2)cc1Cl	14.6	78.6*	9.9	-2.4	7.8	7.8
CCCCn1c(N)c(Br)c(=O)[nH]c1=O	-6.7	13.0	1.1	7.2	-23.8	-8.8
Cc1ccc(CNC(=O)CCCC(=O)c2ccccc2)cc1	-22.1	17.5	-2.2	-11.4	-2.1	-26.6
CNc1ncnc2c1ncn2[C@H]1CN(C2CCCC2)C[C@@H](CO)O1	·	·	2.2	-6.3	-3.8	·
CCCCN1CNC(=S)N(CCc2ccccc2)C1	-7.0	13.2	3.7	-1.9	-2.4	-2.2
